Reference: ChEMBL document CHEMBL4196198, “Terpenoids from Euphorbia pedroi as Multidrug-Resistance Reversers” (J Nat Prod, 2018)

Key:
[1] = tested on: L5178Y; test: Antiproliferative activity against mouse L5178Y cells after 72 hrs by MTT assay; format: cell-based
Outline: (§1)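 L5178Y-PAR and ABCB1-transfected L5178Y-MDR cells seeded at 6 × 10^3 per well. Compounds tested in 2-fold serial dilutions for 72 h. MTT in PBS was added for 4 h, then SDS (10% in 0.01 M HCl) overnight at 37 °C. OD read at 550 nm (reference 630 nm), in quadruplicate. IC50 fitted from dose–inhibition curves; mean ± SD.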

[2] = tested on: L5178Y; test: Antiproliferative activity against mouse L5178Y cells harboring human ABCB1 after 72 hrs by MTT assay; format: ADME, cell-based; outline: as §1
[3] = target: T1, ATP-dependent translocase ABCB1 (Homo sapiens, UniProt P08183); test: Modulation of human ABCB1 expressed in mouse L5178Y cells assessed as fluorescence activity ratio at 2 uM pretreated for 10 mins followed by rhodamine 123 addition and measured after 20 mins by flow cytometry (reference value: 1.01); format: cell-based
T1 sequence (P08183 whole entry): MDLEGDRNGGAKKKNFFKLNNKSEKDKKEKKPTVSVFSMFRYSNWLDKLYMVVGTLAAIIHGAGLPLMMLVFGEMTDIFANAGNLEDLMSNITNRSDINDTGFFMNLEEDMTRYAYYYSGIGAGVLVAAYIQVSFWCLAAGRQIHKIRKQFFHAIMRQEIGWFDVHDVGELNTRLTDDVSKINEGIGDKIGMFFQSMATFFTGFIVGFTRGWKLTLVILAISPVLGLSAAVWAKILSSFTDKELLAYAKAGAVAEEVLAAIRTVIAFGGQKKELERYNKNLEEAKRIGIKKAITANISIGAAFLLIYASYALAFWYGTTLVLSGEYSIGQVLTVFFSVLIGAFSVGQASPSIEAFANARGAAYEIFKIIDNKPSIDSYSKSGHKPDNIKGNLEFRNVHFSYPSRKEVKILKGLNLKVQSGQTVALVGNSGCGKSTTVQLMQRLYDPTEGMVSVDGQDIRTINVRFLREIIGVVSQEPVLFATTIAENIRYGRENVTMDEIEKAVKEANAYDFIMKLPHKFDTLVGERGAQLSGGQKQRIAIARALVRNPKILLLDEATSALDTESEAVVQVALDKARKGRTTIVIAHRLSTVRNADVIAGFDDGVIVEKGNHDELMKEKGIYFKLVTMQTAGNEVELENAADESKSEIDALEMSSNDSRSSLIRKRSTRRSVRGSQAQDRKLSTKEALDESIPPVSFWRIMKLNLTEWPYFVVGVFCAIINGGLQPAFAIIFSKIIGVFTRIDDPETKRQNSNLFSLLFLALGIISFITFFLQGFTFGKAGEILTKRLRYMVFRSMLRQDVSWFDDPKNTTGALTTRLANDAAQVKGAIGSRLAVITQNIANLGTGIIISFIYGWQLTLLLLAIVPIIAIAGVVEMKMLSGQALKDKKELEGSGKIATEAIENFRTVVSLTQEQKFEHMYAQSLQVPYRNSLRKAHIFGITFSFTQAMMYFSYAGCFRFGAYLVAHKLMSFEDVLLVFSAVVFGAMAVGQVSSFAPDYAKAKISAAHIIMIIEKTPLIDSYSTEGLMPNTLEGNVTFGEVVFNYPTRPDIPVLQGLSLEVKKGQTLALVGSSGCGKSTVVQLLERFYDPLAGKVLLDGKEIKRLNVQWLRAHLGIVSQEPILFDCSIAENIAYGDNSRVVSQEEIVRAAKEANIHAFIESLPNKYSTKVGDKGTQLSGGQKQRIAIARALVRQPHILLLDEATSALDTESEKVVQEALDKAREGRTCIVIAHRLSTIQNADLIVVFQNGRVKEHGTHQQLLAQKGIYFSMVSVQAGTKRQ

[4] = target: T1, ATP-dependent translocase ABCB1; test: Modulation of human ABCB1 expressed in mouse L5178Y cells assessed as fluorescence activity ratio at 20 uM pretreated for 10 mins followed by rhodamine 123 addition and measured after 20 mins by flow cytometry (reference value: 1.01); format: cell-based
[5] = target: T1, ATP-dependent translocase ABCB1; test: Modulation of human ABCB1 expressed in mouse L5178Y cells assessed as potentiation of doxorubicin-induced cytotoxicity by measuring combination index at ED50 measured after 48 hrs by MTT assay; format: cell-based
Outline: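 Checkerboard in L5178Y-MDR cells: doxorubicin diluted 14.7–0.1 μM along one axis, modulator diluted from 2-fold its IC50 along the other, at fixed ratios. Cells at 2 × 10^5/mL, 48 h, MTT read-out. Dose–response curves fitted by Chou median-effect equation, keeping only r > 0.90. CI at 50% inhibition given as mean ± SD of three CI values from different drug ratios.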

[6] = tested on: COLO 320; test: Cytotoxicity against human COLO320 cells after 24 hrs by MTT assay; format: cell-based; conditions: COLO 320, 24 h
Outline: (§2)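 Cells seeded at 1 × 10^4 per well, with adherent lines detached by trypsin-EDTA and allowed 4 h attachment at 37 °C, 5% CO2. Compounds in 2-fold serial dilutions for 24 h. MTT for 4 h, SDS/HCl solubilization overnight, OD 550 nm (ref 630 nm) in quadruplicate. Percent growth inhibition calculated vs cell and medium controls; IC50 from fitted curves.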

[7] = tested on: COLO 205; test: Cytotoxicity against human COLO205 cells after 24 hrs by MTT assay; format: cell-based; conditions: COLO 205, 24 h; outline: as §2
[8] = tested on: NIH3T3; test: Cytotoxicity against mouse NIH/3T3 cells after 24 hrs by MTT assay; format: cell-based; conditions: NIH3T3, 24 h; outline: as §2
[9] = tested on: MRC5; test: Cytotoxicity against human MRC5 cells after 24 hrs by MTT assay; format: cell-based; conditions: MRC5, 24 h; outline: as §2
[10] = target: T1, ATP-dependent translocase ABCB1; test: Modulation of ABCB1 (unknown origin) expressed in human COLO320 cells co-expressing LRP assessed as fluorescence activity ratio at 2 uM pretreated for 10 mins followed by rhodamine 123 addition and measured after 20 mins by flow cytometry (reference value: 0.79); format: cell-based
[11] = target: T1, ATP-dependent translocase ABCB1; test: Modulation of ABCB1 (unknown origin) expressed in human COLO320 cells co-expressing LRP assessed as fluorescence activity ratio at 20 uM pretreated for 10 mins followed by rhodamine 123 addition and measured after 20 mins by flow cytometry (reference value: 0.79); format: cell-based
[12] = target: T1, ATP-dependent translocase ABCB1; test: Modulation of human ABCB1 expressed in mouse L5178Y cells assessed as fluorescence activity ratio at 0.2 uM pretreated for 10 mins followed by rhodamine 123 addition and measured after 20 mins by flow cytometry (reference value: 1.01); format: cell-based
[13] = target: T1, ATP-dependent translocase ABCB1; test: Modulation of ABCB1 (unknown origin) expressed in human COLO320 cells co-expressing LRP assessed as fluorescence activity ratio at 0.2 uM pretreated for 10 mins followed by rhodamine 123 addition and measured after 20 mins by flow cytometry (reference value: 0.79); format: cell-based

Work on CC1=C2C=C3CC[C@@H]4C(C)(C)/C(=N/O)CC[C@@]4(C)[C@@H]3C[C@H]2OC1=O yielded an IC50 [1] greater than 10 µM, an IC50 [2] greater than 10 µM and a Ratio [3] of 0.96. The Ratio [4] was 4.88 and the CI [5] was 0.477.
For C=C(CC[C@@H](C)[C@H]1CC[C@@]2(C)C3=C(C(=O)C[C@]12C)[C@@]1(C)CC[C@H](O)[C@@H](C)[C@@H]1CC3=O)C(C)C, the IC50 [1] was greater than 10 µM, the IC50 [2] was greater than 10 µM and the IC50 [6] was greater than 10 µM. The IC50 [7] was greater than 10 µM, the IC50 [8] was greater than 10 µM and the IC50 [9] was greater than 10 µM. The Ratio [3] was 6.14, the Ratio [4] was 30.68 and the Ratio [10] was 1.09. For the same compound, the Ratio [11] was 1.84.
C[C@H](C/C=C/C(C)(C)O)[C@H]1CC[C@@]2(C)[C@@H]3CC[C@H]4C(C)(C)[C@@H](O)CC[C@@]45C[C@@]35CC[C@]12C showed an IC50 [1] greater than 10 µM, an IC50 [2] greater than 10 µM and an IC50 [6] greater than 10 µM. The IC50 [7] was greater than 10 µM, the IC50 [8] was greater than 10 µM and the IC50 [9] was greater than 10 µM. It also gave a Ratio [3] of 10.68, a Ratio [4] of 67.05 and a Ratio [10] of 1.26. It also gave a Ratio [11] of 3.45.
Work on CC1=C2C=C3CC[C@@H]4C(C)(C)/C(=N/OC(=O)c5cccs5)CC[C@@]4(C)[C@@H]3C[C@H]2OC1=O yielded an IC50 [1] greater than 10 µM, an IC50 [2] greater than 10 µM and a Ratio [3] of 1.09. It also gave a Ratio [4] of 7.09 and a CI [5] of 0.324.
With CC1=C2C=C3CC[C@@H]4C(C)(C)C(=O)CC[C@@]4(C)[C@@H]3C[C@H]2OC1=O [HELIOSCOPINOLIDE E] the IC50 [1] was greater than 10 µM, the IC50 [2] was greater than 10 µM and the IC50 [6] was greater than 10 µM. The IC50 [7] was greater than 10 µM, the IC50 [8] was greater than 10 µM and the IC50 [9] was greater than 10 µM. The Ratio [3] was 1.84, the Ratio [4] was 10.23 and the Ratio [10] was 0.44. It also gave a Ratio [11] of 0.98 and a CI [5] of 0.367.
Compound CC1=C2C=C3CC[C@@H]4C(C)(C)/C(=N/OC(=O)c5ccccc5)CC[C@@]4(C)[C@@H]3C[C@H]2OC1=O has an IC50 [1] greater than 10 µM, an IC50 [2] greater than 10 µM and a Ratio [3] of 5.78. For the same compound, the Ratio [4] was 56.37 and the CI [5] was 0.152.
With CC(=O)O/N=C1\CC[C@@]2(C)[C@@H]3C[C@H]4OC(=O)C(C)=C4C=C3CC[C@@H]2C1(C)C the IC50 [1] was greater than 10 µM, the IC50 [2] was greater than 10 µM and the Ratio [3] was 3.02. It also gave a Ratio [4] of 38.64 and a CI [5] of 0.501.
CC1=C2C=C3CC[C@@H]4C(C)(C)/C(=N/OC(=O)c5ccco5)CC[C@@]4(C)[C@@H]3C[C@H]2OC1=O showed an IC50 [1] greater than 10 µM, an IC50 [2] greater than 10 µM and a Ratio [3] of 2.1. It also gave a Ratio [4] of 40.69 and a CI [5] of 0.454.
For CCCC(=O)O/N=C1\CC[C@@]2(C)[C@@H]3C[C@H]4OC(=O)C(C)=C4C=C3CC[C@@H]2C1(C)C, the IC50 [1] was greater than 10 µM, the IC50 [2] was greater than 10 µM and the Ratio [3] was 1.36. It also gave a Ratio [4] of 10.38 and a CI [5] of 0.387.
C=C(CC[C@@H](C)[C@H]1CC[C@@]2(C)C(=O)[C@@]3(CC[C@]12C)[C@@H](O)C[C@H]1[C@H](C)[C@@H](O)CC[C@@]13C)C(C)C showed an IC50 [1] greater than 10 µM, an IC50 [2] greater than 10 µM and an IC50 [6] greater than 10 µM. The IC50 [7] was greater than 10 µM, the IC50 [8] was greater than 10 µM and the IC50 [9] was greater than 10 µM. It also gave a Ratio [12] of 43.75, a Ratio [3] of 54.38 and a Ratio [4] of 96.02. The Ratio [13] was 1.68, the Ratio [10] was 2.27 and the Ratio [11] was 8. For the same compound, the CI [5] was 0.872.
CC1(C)CC[C@]2(C(=O)O)CC[C@]3(C)C(=CC[C@@H]4[C@@]5(C)CC[C@H](O)C(C)(C)[C@@H]5CC[C@]43C)[C@@H]2C1 [OLEANOLIC_ACID] was tested, and the IC50 [1] was greater than 10 µM, the IC50 [2] was greater than 10 µM and the IC50 [6] was greater than 10 µM. The IC50 [7] was greater than 10 µM, the IC50 [8] was greater than 10 µM and the IC50 [9] was greater than 10 µM. It also gave a Ratio [3] of 1.06, a Ratio [4] of 1.7 and a Ratio [10] of 2.1. The Ratio [11] was 4.71.
C=C(C)[C@H](O)CC[C@@H](C)[C@H]1CC[C@@]2(C)[C@@H]3CC[C@H]4C(C)(C)[C@@H](O)CC[C@@]45C[C@@]35CC[C@]12C gave an IC50 [1] greater than 10 µM, an IC50 [2] greater than 10 µM and an IC50 [6] greater than 10 µM. For the same compound, the IC50 [7] was greater than 10 µM, the IC50 [8] was greater than 10 µM and the IC50 [9] was greater than 10 µM. It also gave a Ratio [3] of 5.91, a Ratio [4] of 43.58 and a Ratio [10] of 0.77. It also gave a Ratio [11] of 5.91.
With CC1=C2C=C3CC[C@@H]4C(C)(C)[C@@H](O)CC[C@@]4(C)[C@@H]3C[C@H]2OC1=O [HELIOSCOPINOLIDE B] the IC50 [1] was greater than 10 µM, the IC50 [2] was greater than 10 µM and the IC50 [6] was greater than 10 µM. It also gave an IC50 [7] greater than 10 µM, an IC50 [8] greater than 10 µM and an IC50 [9] greater than 10 µM. It also gave a Ratio [3] of 1.7, a Ratio [4] of 8.18 and a Ratio [10] of 1.73. The Ratio [11] was 6.78 and the CI [5] was 0.652.
With CC[C@H](CC[C@@H](C)[C@H]1CC[C@H]2[C@@H]3CCC4=CC(=O)CC[C@]4(C)[C@H]3CC[C@]12C)C(C)C the IC50 [1] was greater than 10 µM, the IC50 [2] was greater than 10 µM and the IC50 [6] was greater than 10 µM. The IC50 [7] was greater than 10 µM, the IC50 [8] was greater than 10 µM and the IC50 [9] was greater than 10 µM. It also gave a Ratio [3] of 2.51, a Ratio [4] of 22.56 and a Ratio [10] of 0.97. The Ratio [11] was 1.34.
